Data on two compounds can be found in ChEMBL document CHEMBL1130758, “alpha-substituted quisqualic acid analogs: new metabotropic glutamate receptor group II selective antagonists” (Bioorg Med Chem Lett, 1998).

The structures appear in SMILES notation.

Test [1] deals with T1, Glutamate NMDA receptor (Rattus norvegicus) (UniProt P35439+Q00959+Q00960+Q00961+Q62645+Q8VHN2+Q9R1M7). Kind of test: Antagonistic activity against NMDA ionotropic glutamate receptor was determined by the percentage of 45 [Ca2+] influx in cerebellar neurons at the concentration 100 uM. The format is functional. Put shortly:
(§1)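 Rat cerebellar neurons (7-day-old pups, 8-9 days in culture) were incubated for 15 min at room temperature in Mg2+-free Locke's buffer with 1 µCi/mL 45CaCl2, 100 µM NMDA, 1 µM glycine and 10 µM NBQX. Cells were washed three times with ice-cold buffer and dissolved in 0.5 M NaOH to count radioactivity and protein. Results are % of net agonist-alone influx, mean ± S.E.M. of six measurements from two culture preparations.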

In test [2] the target is Metabotropic glutamate receptor 6 (Rattus norvegicus, UniProt P35349). As to the kind of experiment: Antagonistic activity against rat (mGluR) metabotropic glutamate receptor 6 stably expressed in chinese hamster ovary (CHO) cells. Type of test: functional, cell-based.
Metabotropic glutamate receptor 6, sequence (P35349 whole entry): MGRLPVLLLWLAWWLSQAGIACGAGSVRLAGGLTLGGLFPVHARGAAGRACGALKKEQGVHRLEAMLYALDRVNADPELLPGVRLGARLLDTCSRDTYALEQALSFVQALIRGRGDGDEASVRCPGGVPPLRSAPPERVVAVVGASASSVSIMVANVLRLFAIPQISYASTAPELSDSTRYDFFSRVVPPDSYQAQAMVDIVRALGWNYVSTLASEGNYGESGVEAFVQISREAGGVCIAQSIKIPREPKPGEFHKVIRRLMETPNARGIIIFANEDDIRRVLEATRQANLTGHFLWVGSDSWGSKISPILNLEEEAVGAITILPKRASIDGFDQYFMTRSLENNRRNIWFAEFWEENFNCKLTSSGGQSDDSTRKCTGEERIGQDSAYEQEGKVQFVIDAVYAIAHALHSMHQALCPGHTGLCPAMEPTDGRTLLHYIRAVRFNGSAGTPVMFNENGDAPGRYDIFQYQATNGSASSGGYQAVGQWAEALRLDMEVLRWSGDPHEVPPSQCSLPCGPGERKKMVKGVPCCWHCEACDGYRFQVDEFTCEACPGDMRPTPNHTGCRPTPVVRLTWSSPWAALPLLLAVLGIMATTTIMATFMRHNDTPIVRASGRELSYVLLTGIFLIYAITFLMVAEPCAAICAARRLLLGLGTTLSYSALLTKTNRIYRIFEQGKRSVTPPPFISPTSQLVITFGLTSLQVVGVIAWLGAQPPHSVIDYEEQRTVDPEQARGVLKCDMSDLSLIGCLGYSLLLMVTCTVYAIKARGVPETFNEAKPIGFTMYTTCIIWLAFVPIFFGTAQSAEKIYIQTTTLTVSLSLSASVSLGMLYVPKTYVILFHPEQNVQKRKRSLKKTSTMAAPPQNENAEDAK
The target of test [3] is Metabotropic glutamate receptor 4 (Rattus norvegicus, UniProt P31423). Kind of test: Antagonistic activity against rat (mGluR) metabotropic glutamate receptor 4a stably expressed in chinese hamster ovary (CHO) cells. The format is functional, cell-based.
Metabotropic glutamate receptor 4, sequence (P31423 whole entry): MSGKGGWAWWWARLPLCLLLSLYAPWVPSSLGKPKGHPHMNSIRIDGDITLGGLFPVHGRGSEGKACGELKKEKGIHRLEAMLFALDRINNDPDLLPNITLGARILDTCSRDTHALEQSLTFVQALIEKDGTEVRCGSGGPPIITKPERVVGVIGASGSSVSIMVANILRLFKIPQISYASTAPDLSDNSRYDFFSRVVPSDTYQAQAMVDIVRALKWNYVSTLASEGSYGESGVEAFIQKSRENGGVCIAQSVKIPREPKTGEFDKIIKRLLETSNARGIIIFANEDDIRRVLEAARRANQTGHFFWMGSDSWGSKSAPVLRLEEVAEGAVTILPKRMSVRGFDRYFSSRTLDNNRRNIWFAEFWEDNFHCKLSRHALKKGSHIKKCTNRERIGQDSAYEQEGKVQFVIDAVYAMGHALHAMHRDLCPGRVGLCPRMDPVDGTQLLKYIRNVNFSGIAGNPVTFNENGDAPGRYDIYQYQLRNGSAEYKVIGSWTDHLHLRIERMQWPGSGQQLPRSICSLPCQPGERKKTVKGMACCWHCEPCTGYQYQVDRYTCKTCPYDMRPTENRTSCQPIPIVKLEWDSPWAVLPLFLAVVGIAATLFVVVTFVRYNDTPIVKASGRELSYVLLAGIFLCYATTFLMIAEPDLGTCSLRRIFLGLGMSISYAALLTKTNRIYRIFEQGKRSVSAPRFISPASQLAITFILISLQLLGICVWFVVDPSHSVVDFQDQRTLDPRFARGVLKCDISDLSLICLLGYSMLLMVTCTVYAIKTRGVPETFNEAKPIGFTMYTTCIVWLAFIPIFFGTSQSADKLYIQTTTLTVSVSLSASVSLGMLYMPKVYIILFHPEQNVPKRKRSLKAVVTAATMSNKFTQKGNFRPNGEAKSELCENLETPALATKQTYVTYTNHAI
Test [4] deals with T2, Glutamate receptor ionotropic, kainate (Rattus norvegicus) (UniProt P22756+Q01812+P42260+P42264+Q63273). Kind of test: Antagonistic activity against Ionotropic glutamate receptor kainate was determined by the percentage of 45 [Ca2+] influx in cerebellar neurons at the concentration 100 uM. Type of test: functional. Put shortly:
(§2)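 Rat cerebellar neurons (7-day-old pups, 8-9 days in culture) were given 45CaCl2 (1 µCi/mL) in Locke's buffer with 1 mM Mg2+, 50 µM kainate and 1 µM MK-801, for 15 min at room temperature. After three ice-cold washes and dissolution in 0.5 M NaOH, radioactivity and protein were measured. Results are % of net kainate-alone influx, mean ± S.E.M., n=6 from two preparations.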

Test [5] deals with Metabotropic glutamate receptor 5 (Rattus norvegicus, UniProt P31424). Kind of test: Antagonistic activity against rat (mGluR) metabotropic glutamate receptor 5a stably expressed in chinese hamster ovary (CHO) cells. The format is functional, cell-based. Put shortly:
(§3)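 CHO cells expressing the receptor were labelled overnight with myo-[3H]inositol in glutamine-free medium. They were then exposed to compounds for 30 min at 37 °C in Locke's buffer (HEPES, pH 7.4) with 20 mM LiCl. Inositol phosphates were extracted for 10 min with 0.1 M HCl and separated by anion-exchange chromatography.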

Test [6] concerns the target Metabotropic glutamate receptor 1 (Rattus norvegicus, UniProt P23385). Kind of test: Antagonistic activity against rat (mGluR) metabotropic glutamate receptor 1a stably expressed in chinese hamster ovary (CHO) cells. The format is functional, cell-based. Put shortly: as §3
Test [7] has as its target T1, Glutamate NMDA receptor (Rattus norvegicus). As to the kind of experiment: Antagonistic activity against NMDA ionotropic glutamate receptor was determined by the percentage of 45 [Ca2+] influx in cerebellar neurons at the concentration 1 mM. The format is functional. Put shortly: as §1
Test [8] has as its target T3, Glutamate receptor ionotropic, AMPA (Rattus norvegicus) (UniProt P19491+P19492+P19493+P19490). Kind of test: Antagonistic activity against Ionotropic glutamate receptor AMPA was determined by the percentage of 45 [Ca2+] influx in cerebellar neurons at the concentration 100 uM. The format is functional. Put shortly:
(§4)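 Cerebellar neurons cultured from 7-day-old rats (used at 8-9 days) had 45Ca2+ influx (1 µCi/mL) measured over 15 min at room temperature in Locke's buffer with 1 mM Mg2+, 30 µM AMPA, 10 µM cyclothiazide and 1 µM MK-801. Cells were washed three times ice-cold, dissolved in NaOH and counted, normalized to protein. Results are % of net AMPA-alone influx, mean ± S.E.M., six measurements from two preparations.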

For test [9], the target named is T3, Glutamate receptor ionotropic, AMPA (Rattus norvegicus). Kind of test: Antagonistic activity against Ionotropic glutamate receptor AMPA was determined by the percentage of 45 [Ca2+] influx in cerebellar neurons at the concentration 1 mM. Type of test: functional. Put shortly: as §4
Test [10] has as its target T2, Glutamate receptor ionotropic, kainate (Rattus norvegicus). Kind of test: Antagonistic activity against Ionotropic glutamate receptor kainate was determined by the percentage of 45 [Ca2+] influx in cerebellar neurons at the concentration 1 mM. The format is functional. Put shortly: as §2

Metabotropic glutamate receptor 5, sequence (P31424 whole entry): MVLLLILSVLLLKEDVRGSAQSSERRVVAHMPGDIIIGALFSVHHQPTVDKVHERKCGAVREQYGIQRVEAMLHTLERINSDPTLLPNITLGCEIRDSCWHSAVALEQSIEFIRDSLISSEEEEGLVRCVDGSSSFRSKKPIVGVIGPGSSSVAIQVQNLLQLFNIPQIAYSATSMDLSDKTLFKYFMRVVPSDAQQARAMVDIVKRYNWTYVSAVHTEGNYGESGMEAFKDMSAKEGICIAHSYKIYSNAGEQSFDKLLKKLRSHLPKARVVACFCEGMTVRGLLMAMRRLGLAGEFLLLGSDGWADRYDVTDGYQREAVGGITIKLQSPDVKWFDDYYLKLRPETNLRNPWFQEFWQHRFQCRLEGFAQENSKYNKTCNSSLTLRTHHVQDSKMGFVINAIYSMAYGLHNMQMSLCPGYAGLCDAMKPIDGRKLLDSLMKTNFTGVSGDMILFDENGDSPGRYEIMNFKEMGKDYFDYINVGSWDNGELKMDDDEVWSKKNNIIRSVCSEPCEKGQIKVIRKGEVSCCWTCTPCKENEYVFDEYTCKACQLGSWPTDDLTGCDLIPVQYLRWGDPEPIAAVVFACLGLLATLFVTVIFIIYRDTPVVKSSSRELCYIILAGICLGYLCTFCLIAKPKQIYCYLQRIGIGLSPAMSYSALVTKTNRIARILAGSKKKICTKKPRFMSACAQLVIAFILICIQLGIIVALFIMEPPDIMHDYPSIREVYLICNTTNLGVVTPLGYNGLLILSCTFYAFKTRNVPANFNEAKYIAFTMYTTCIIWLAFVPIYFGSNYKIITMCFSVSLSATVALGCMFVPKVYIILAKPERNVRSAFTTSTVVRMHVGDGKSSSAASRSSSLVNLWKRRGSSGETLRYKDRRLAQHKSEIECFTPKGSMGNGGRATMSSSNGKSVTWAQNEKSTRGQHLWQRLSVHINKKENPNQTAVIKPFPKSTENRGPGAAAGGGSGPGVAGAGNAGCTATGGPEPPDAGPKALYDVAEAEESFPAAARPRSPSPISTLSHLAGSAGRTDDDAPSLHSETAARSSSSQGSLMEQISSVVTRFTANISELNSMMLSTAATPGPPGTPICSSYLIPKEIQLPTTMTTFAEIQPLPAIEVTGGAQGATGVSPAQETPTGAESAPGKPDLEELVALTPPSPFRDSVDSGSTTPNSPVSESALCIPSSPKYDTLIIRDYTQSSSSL
Metabotropic glutamate receptor 1, sequence (P23385 whole entry): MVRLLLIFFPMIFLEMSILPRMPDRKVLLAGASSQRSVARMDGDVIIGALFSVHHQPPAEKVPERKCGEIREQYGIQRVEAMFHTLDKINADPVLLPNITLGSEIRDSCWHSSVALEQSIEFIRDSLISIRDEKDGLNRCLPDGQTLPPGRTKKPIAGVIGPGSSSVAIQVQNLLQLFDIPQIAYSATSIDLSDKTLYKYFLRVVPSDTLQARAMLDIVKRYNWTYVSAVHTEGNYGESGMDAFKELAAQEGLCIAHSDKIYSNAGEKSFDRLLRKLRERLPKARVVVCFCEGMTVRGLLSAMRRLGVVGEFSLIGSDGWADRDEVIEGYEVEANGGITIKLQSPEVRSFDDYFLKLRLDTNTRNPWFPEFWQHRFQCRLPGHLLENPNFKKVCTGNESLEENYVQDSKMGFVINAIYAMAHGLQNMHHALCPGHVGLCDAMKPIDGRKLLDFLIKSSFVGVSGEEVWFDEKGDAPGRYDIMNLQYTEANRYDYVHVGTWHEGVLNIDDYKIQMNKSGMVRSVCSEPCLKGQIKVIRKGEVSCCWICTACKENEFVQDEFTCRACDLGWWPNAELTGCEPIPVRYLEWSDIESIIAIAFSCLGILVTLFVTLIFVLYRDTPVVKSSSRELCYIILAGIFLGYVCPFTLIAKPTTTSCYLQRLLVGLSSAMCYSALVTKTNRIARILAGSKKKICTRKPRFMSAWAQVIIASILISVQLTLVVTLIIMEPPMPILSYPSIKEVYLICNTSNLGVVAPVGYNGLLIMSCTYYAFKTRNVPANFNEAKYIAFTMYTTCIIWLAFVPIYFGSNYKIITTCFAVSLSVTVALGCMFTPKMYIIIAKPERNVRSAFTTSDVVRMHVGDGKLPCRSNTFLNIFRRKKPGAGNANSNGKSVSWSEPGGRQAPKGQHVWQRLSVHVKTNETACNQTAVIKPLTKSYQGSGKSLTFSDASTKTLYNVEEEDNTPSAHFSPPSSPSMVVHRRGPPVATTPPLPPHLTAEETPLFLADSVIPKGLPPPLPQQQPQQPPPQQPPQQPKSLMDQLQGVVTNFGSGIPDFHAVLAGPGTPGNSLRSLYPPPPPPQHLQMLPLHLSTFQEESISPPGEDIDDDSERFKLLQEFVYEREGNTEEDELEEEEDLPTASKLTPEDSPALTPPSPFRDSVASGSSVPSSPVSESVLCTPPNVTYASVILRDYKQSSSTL

Take `N[C@@](Cc1ccccc1)(Cn1oc(=O)[nH]c1=O)C(=O)O`: the figures for the NMDA effect in test [1] and in test [7] were 84% and 52%, respectively. The EC50 in test [2] was above 1000 µM; in [3] it was above 1000 µM; in test [5], around 300 µM; in test [6], around 300 µM. In addition, the KA effect in test [4] came out at 97%; in [10], 105%. In addition, the AMPA effect in test [8] was 113%; in test [9], 103%.
In the case of `C[C@](N)(Cn1oc(=O)[nH]c1=O)C(=O)O`, the NMDA effect in test [1] was 105%; in test [7], 30%. The EC50 in test [2] was above 1000 µM; in test [3] it was above 1000 µM; in test [5], around 1000 µM; in test [6], around 500 µM. The KA effect came to 71% in test [4] and 75% in test [10]. In addition, the AMPA effect in test [8] was 98%; in [9], 89%.
